One may read the IC50 as the concentration that inhibits the measured activity by half. Lower therefore signals higher potency.

The experiment is described as follows: Inhibition of yeast alpha glucosidase after 30 mins. On the set-up: species or system Saccharomyces cerevisiae. The method in brief: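 Baker's yeast α-glucosidase (0.04 U/mL) preincubated 30 min with inhibitor in 0.067 M K2HPO4/KH2PO4 buffer, pH 6.8, at 37 °C; inhibitor and substrate dissolved in DMSO, final DMSO 10%. Reaction started with 0.5 mM substrate, run 5 min at 37 °C, quenched with 0.1 M Na2CO3 (pH 9.8). Absorbance at 405 nm read immediately as hydrolysis rate; triplicate.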
On to `CCN[C@H]1C[C@]23CC[C@H]4[C@@](C)(CCC[C@@]4(C)C(=O)OCC)[C@@H]2CC[C@@]1(C)C3`, for which the midpoint of inhibition, the IC50, lay at 114 µM. The same measure for `C[C@]12CC[C@H]3[C@]4(C)CCC[C@@](C)(C(=O)O)[C@H]4CC[C@@]3(C1)[C@H](CO)[C@H]2O`: 149 µM. For the compound `C[C@]12CC[C@H]3[C@]4(C)CCC[C@@](C)(C(=O)OCc5ccccc5)[C@H]4CC[C@@]3(C1)[C@H](CO)[C@H]2O`, the half-inhibitory concentration (IC50) was more than 200 µM. To `CCOC(=O)[C@]1(C)CCC[C@@]2(C)[C@@H]3CC[C@@]4(C)C[C@]3(CC[C@@H]21)C[C@H]4O` belongs 132 µM; to `CC(C)COC(=O)[C@]1(C)CCC[C@@]2(C)[C@@H]3CC[C@@]4(C)C[C@]3(CC[C@@H]21)[C@H](CO)[C@H]4O`, 102 µM. The same measure for `C=CC(=O)O[C@@H]1C[C@]23CC[C@H]4[C@@](C)(CCC[C@@]4(C)C(=O)OCC)[C@@H]2CC[C@@]1(C)C3`: more than 200 µM; for `CCOC(=O)[C@]1(C)CCC[C@@]2(C)[C@@H]3CC[C@@]4(C)C[C@]3(CC[C@@H]21)CC4=O`: more than 200 µM; for `CC(C)CCOC(=O)[C@]1(C)CCC[C@@]2(C)[C@@H]3CC[C@@]4(C)C[C@]3(CC[C@@H]21)[C@H](CO)[C@H]4O`: 116 µM. The same measure for `CCOC(=O)[C@]1(C)CCC[C@@]2(C)[C@@H]3CC[C@@]4(C)C[C@]3(CC[C@@H]21)[C@H](COC(=O)c1ccccc1)C4=O`: more than 200 µM; for `C=CCOC(=O)[C@]1(C)CCC[C@@]2(C)[C@@H]3CC[C@@]4(C)C[C@]3(CC[C@@H]21)[C@H](CO)[C@H]4O`: 143 µM; for `CCCCOC(=O)[C@]1(C)CCC[C@@]2(C)[C@@H]3CC[C@@]4(C)C[C@]3(CC[C@@H]21)[C@H](CO)[C@H]4O`: 87.2 µM. `CC(C)(C)OC(=O)[C@]1(C)CCC[C@@]2(C)[C@@H]3CC[C@@]4(C)C[C@]3(CC[C@@H]21)[C@H](CO)[C@H]4O` yielded a half-inhibitory concentration (IC50) of 114 µM.

In turn, `CCOC(=O)[C@]1(C)CCC[C@@]2(C)[C@@H]3CC[C@@]4(C)C[C@]3(CC[C@@H]21)[C@H](CO)C4=O` registered an IC50 of 143 µM. Turning to `C[C@@]12CC[C@@H]3[C@@](CC[C@H]4[C@@]3(C)CCC[C@@]4(C)C(=O)O)(C[C@H]1O)C2`, it took 156 µM to reach half-maximal inhibition (IC50). With `CCCOC(=O)[C@]1(C)CCC[C@@]2(C)[C@@H]3CC[C@@]4(C)C[C@]3(CC[C@@H]21)[C@H](CO)[C@H]4O`, the IC50 is 85.4 µM. Against the preceding compound, the IC50 is about 1.8-fold lower. The same measure for `CCOC(=O)[C@]1(C)CCC[C@@]2(C)[C@@H]3CC[C@@]4(C)C[C@]3(CC[C@@H]21)CC(=O)O4`: 118 µM; for `C[C@@]12CC[C@@H]3[C@@](CC[C@H]4[C@@]3(C)CCC[C@@]4(C)C(=O)O)(C[C@@H]1N)C2`: more than 200 µM.

In turn, `CCOC(=O)[C@]1(C)CCC[C@@]2(C)[C@@H]3CC[C@@]4(C)C[C@]3(CC[C@@H]21)[C@H](CO)[C@H]4O` gave an IC50 of 86.2 µM. Regarding `CCOC(=O)[C@]1(C)CCC[C@@]2(C)[C@@H]3CC[C@@]4(C)C[C@]3(CC[C@@H]21)c1c4[nH]c2ccccc12`, the IC50 amounted to 68.2 µM. Take `C[C@@]12CC[C@@H]3[C@@](CC[C@H]4[C@@]3(C)CCC[C@@]4(C)C(=O)O)(C/C1=N/O)C2`: inhibition was half-maximal at 92.1 µM (IC50). In turn, `CCOC(=O)[C@]1(C)CCC[C@@]2(C)[C@@H]3CC[C@@]4(C)C[C@]3(CC[C@@H]21)[C@H](COC(C)=O)C4=O` returned an IC50 of more than 200 µM.

On to `C[C@@]12CC[C@@H]3[C@@](CC[C@H]4[C@@]3(C)CCC[C@@]4(C)C(=O)O)(CC(=O)N1)C2` [ISOSTEVIOL LACTAM], for which half-maximal inhibition (IC50) was put at 81.6 µM. This lies in the double-digit micromolar range. To `CCOC(=O)[C@]1(C)CCC[C@@]2(C)[C@@H]3CC[C@@]4(C)C[C@]3(CC[C@@H]21)[C@H](COC(C)=O)[C@H]4O` belongs 132 µM; to `CCOC(=O)[C@]1(C)CCC[C@@]2(C)[C@@H]3CC[C@@]4(C)C[C@]3(CC[C@@H]21)C[C@@H]4N`, 91.2 µM; to `C[C@]12CC[C@@H]3[C@](CC[C@H]4[C@@]3(C)CCC[C@@]4(C)C(=O)O)(C1)c1c2[nH]c2ccccc12`, 83.2 µM.

On to `CCOC(=O)[C@]1(C)CCC[C@@]2(C)[C@@H]3CC[C@@]4(C)C[C@]3(CC[C@@H]21)[C@H](COC(=O)c1ccccc1)[C@H]4O`, for which the IC50 amounted to 112 µM. To `C=C1C(=O)[C@@]2(C)CC[C@@H]3[C@]1(CC[C@H]1[C@@]3(C)CCC[C@@]1(C)C(=O)OCC)C2` belongs more than 200 µM; to `CCOC(=O)[C@]1(C)CCC[C@@]2(C)[C@@H]3CC[C@@]4(C)C[C@]3(CC[C@@H]21)C/C4=N\O`, 88.9 µM; to `C[C@]12CC[C@H]3[C@]4(C)CCC[C@@](C)(C(=O)OCCO)[C@H]4CC[C@@]3(C1)[C@H](CO)[C@H]2O`, more than 200 µM.

Compound `C[C@@]12CC[C@@H]3[C@@](CC[C@H]4[C@@]3(C)CCC[C@@]4(C)C(=O)O)(CC(=O)O1)C2` showed an IC50 of 139 µM. To `CC(C)OC(=O)[C@]1(C)CCC[C@@]2(C)[C@@H]3CC[C@@]4(C)C[C@]3(CC[C@@H]21)[C@H](CO)[C@H]4O` belongs 97.2 µM. For the compound `C[C@@]12CC[C@@H]3[C@@](CC[C@H]4[C@@]3(C)CCC[C@@]4(C)C(=O)O)(CC1=O)C2` [ISOSTEVIOL], the half-inhibitory concentration (IC50) is more than 200 µM. Turning to `COC(=O)[C@]1(C)CCC[C@@]2(C)[C@@H]3CC[C@@]4(C)C[C@]3(CC[C@@H]21)[C@H](CO)[C@H]4O`, the half-maximal inhibitory concentration (IC50) was 96.5 µM. Take `CCOC(=O)[C@]1(C)CCC[C@@]2(C)[C@@H]3CC[C@@]4(C)C[C@]3(CC[C@@H]21)CC(=O)N4`: inhibition was half-maximal at 72.4 µM (IC50). The IC50 values of the last two compounds are within 1.5-fold of each other.

(Values after ChEMBL document CHEMBL1152716, “Stereoselective synthesis of bioactive isosteviol derivatives as alpha-glucosidase inhibitors” (Bioorg Med Chem, 2009).)
